Screen size: about 300,000 compounds; about 4,400 (1.5%) were called active.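 Rule for the calls: active = mean inhibition across valid replicates above about 55% (limit read from the data); inconclusive = mean below that limit but half or more replicates reach it; inactive = mean below it, under half of replicates reach it.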 The full list was thinned out, with actives kept by preference.

This test can be described thus: Trypanosoma cruzi replication blockers in host cells – luminescence, NIH3T3 host cells, primary screen (AID 1885).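 Note: signal also drops with host cell toxicity which is not excluded here; 0% = plate median of DMSO wells and 100% = zero luminescence signal; higher percent means less beta-gal luminescence so fewer parasites.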 The conditions noted are these: T. cruzi beta-gal in NIH3T3, luminescence, 90 h; active compounds read high; concentration not given here. The method, boiled down: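 Test system: β-gal T. cruzi (Tulahuen C4) inside NIH/3T3 cells / Quantity: 5,000 cells/well / Measured by: luminescence from GalScreen with 0.05% NP40, read after 60 min / Medium: DMEM plus 2% FBS / Measure: parasite load inhibition, % / Reagent: Tulahuen C4 trypomastigotes, 5000/well / Schedule: co-culture of at least 90 h after 3 h attachment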
Consider `CC(C)Nc1nnc(SC(C)C(=O)N(C)C2CCCCC2)s1` (stereo not given), for which the inhibition was -3% (inactive). Under `COc1ccc(C2=NN(C(=O)c3cccnc3)C(c3ccccc3)C2)cc1` (stereo not given) stands 3.02% (inactive); under `Cc1ccc(-n2c(SCC(=O)N3c4ccccc4Sc4ccccc43)nnc2-c2ccncc2)cc1`, 63.1% (active); under `Cc1cc(C(=O)N/N=C/c2ccccc2[N+](=O)[O-])c(C)o1`, -0.35% (inactive). On to `Cc1nn(CCOc2ccc(Br)cc2)c(C)c1[N+](=O)[O-]`, for which the inhibition was 10.6% (inactive). As for `CC1(c2ccccc2)CC(C)(C)N(C(=O)c2cc([N+](=O)[O-])cc([N+](=O)[O-])c2)c2ccccc21` (stereo not given), the inhibition is 62.7% (active). With `CC(C)COC(=O)c1ccc(NC(=O)C2C3C=CC(C3)C2C(=O)O)cc1` (stereo not given), the inhibition was 1.59% (inactive). The same measure for `Cc1ccc(Nc2nc(CSc3nnc(-c4ccncc4)n3-c3ccccc3C)cs2)cc1`: 57.4% (active); for `CCCCn1c(N)c(N2CCOCC2)c(=O)n(CC(=O)NCCc2ccccc2)c1=O`: -20% (inactive). In the case of `Cc1ccc(C)c(NC(=S)NNC(=O)c2csc(C)c2)c1`, the inhibition is 6.88% (inactive). Under `CCNS(=O)(=O)c1ccc(NC(=O)Nc2cccc(C(F)(F)F)c2)cc1` stands 61.3% (active); under `CC(C)=NN1C(=O)c2ccccc2NC1(C)C`, -9.69% (inactive).

On to `COc1ccc(-n2nnnc2CNC(=O)c2ccc3ccccc3c2)cc1`, for which the inhibition was -2.55% (inactive). Turning to `C=CCNC(=S)/N=c1/ccccn1Cc1ccccc1`, the inhibition is 36.1% (inactive). As to `CCC1CCC/C1=N\NC(=O)c1ccc(Cl)cc1` (stereo not given), the inhibition is -10.7% (inactive). For the compound `CCOc1ccc(S(=O)(=O)N2CCC(C(=O)OCc3ccc(OC)cc3)CC2)cc1`, the inhibition was -1.31% (inactive).

As to `Cc1sc(NC(=O)C2=COCCO2)c(C#N)c1C`, the inhibition is 6.24% (inactive). In the case of `COc1ccccc1CN1CCCC(N2CCN(c3ccc(F)cc3)CC2)C1` (stereo not given), the inhibition was 57.3% (active). Under `COC(=O)c1cc(S(=O)(=O)N2CCN(c3cc(C)ccc3C)CC2)c[nH]1` stands 0.9% (inactive); under `COc1ccc(N2CCC(CNC(=S)Nc3c(C)cccc3C)C2)cc1` (stereo not given), 55.3% (active).

As to `C(=N\N1CCN(c2ccccn2)CC1)/C1=C(N2CCOCC2)C(=C/c2ccccc2)/CC1`, the inhibition was -15.4% (inactive). The same measure for `CC(C)(C)NC(=O)CN1CCC(NC(=O)C23CC4CC(CC(C4)C2)C3)CC1`: 26.6% (inactive); for `CCCCn1c(N)c(N(CC(C)C)C(=O)CSc2ccc([N+](=O)[O-])cc2)c(=O)[nH]c1=O`: 6.23% (inactive). For the compound `CCc1noc(C)c1C(=O)Oc1ccc(N(C)S(=O)(=O)c2ccc(C)c(C)c2)cc1`, the inhibition is 31% (inactive).

For the compound `C=CC1=C(C(=O)O)N2C(=O)[C@@H](NC(=O)/C(=N/OCC(=O)O)c3csc(N)n3)[C@H]2SC1`, the inhibition was -7.4% (inactive). Regarding `Cc1cc(C)c(-c2c(O)c3ccccc3n(C)c2=O)c(C)c1`, the inhibition was -3.11% (inactive). Consider `COc1ccccc1C(c1nnnn1C(C)(C)C)N1CCN(Cc2ccccc2)CC1` (stereo not given), for which the inhibition is -3.59% (inactive). On to `Cc1ccc(C(=O)OC(C)CN2CCOCC2)cc1` (stereo not given), for which the inhibition was -11.2% (inactive). For the compound `COc1cccc(Cn2cc(/C=N/NC(=O)c3cc(O)cc(O)c3)c3ccccc32)c1`, the inhibition is -8.85% (inactive). The same measure for `CCC(=O)/C(=C(/O)c1ccccc1)c1nc2ccccc2[nH]1`: 3.53% (inactive).

In the case of `NC(=O)c1c(NC(=O)c2ccccc2)sc2c1CCCC2`, the inhibition is 12.5% (inactive). For `COc1ccccc1C(=O)COC(=O)CSCC(=O)Nc1cc(C)on1`, the inhibition was -6.4% (inactive).

Turning to `CC(C)(C)n1cnnc1Sc1ccc([N+](=O)[O-])cn1`, the inhibition was -5.35% (inactive).

As for `CSc1ncccc1C(=O)N1CCCC(CCC(=O)NCc2ccccc2F)C1` (stereo not given), the inhibition was 2.43% (inactive).

Turning to `Cc1ccc(C(=O)NC(=S)NCc2cccnc2)cc1`, the inhibition is 14.1% (inactive). The same measure for `CC(C)CN(C(=O)COC(=O)c1ccc(Cl)c(N)c1)c1c(N)n(Cc2ccccc2)c(=O)[nH]c1=O`: 10.2% (inactive); for `CSCCC(NC(=O)c1ccco1)C(=O)Nc1cc(C)ccn1` (stereo not given): -2.39% (inactive); for `COc1ccccc1/C=N/Nc1nc(C)c(C(C)=O)s1`: 6.16% (inactive). For `Cc1cc(S(=O)(=O)Nc2ccc(C(=O)NCC(c3ccco3)N3CCCC3)cc2)ccc1F` (stereo not given), the inhibition is 63.7% (active). For the compound `O=C(CN1CCN(S(=O)(=O)c2ccc(F)cc2)CC1)Nc1ccccc1F`, the inhibition was 4.08% (inactive). On to `CCc1nc(NCCO)c(C#N)c2c1CCCC2`, for which the inhibition is -15% (inactive). Take `O=C(c1ccc2nc(N3CCOCC3)sc2c1)N1CCN(c2ccc(Cl)cc2)CC1`: the inhibition is 2.47% (inactive).

Consider `Cc1nn(C)c(C)c1CN(C(=O)CCc1nnc(Cc2c[nH]c3ccccc23)o1)C(C)C`, for which the inhibition is 9.23% (inactive). The same measure for `Cc1ccc(OCCCCN2CCCCC2)c(Br)c1`: 54.8% (active); for `COC(=O)c1cc(NC(=O)c2nn(C)c(=O)c3ccccc23)cc(C(=O)OC)c1`: -14.3% (inactive). Under `Cn1c(=O)c(=O)n(C)c2cc(S(=O)(=O)NCCc3ccccc3)ccc21` stands -8.33% (inactive); under `C=CCNC(=S)N/N=C/c1ccc(C)s1`, 50.5% (inactive).

Take `O=C(CCl)NNc1nc(-c2ccccc2)c2cc(Cl)ccc2n1`: the inhibition was 3.67% (inactive). Under `COc1ccc2oc(=O)cc(-c3cc4ccccc4o3)c2c1` stands 0.932% (inactive); under `CN(CC(=O)Nc1ccc(S(=O)(=O)N2CCCC2)cc1)Cc1ccc(Cl)c(Cl)c1`, 55.8% (active). Under `COc1cc2ccccc2cc1C(=O)Nc1ccncc1` stands 6.55% (inactive). As to `Cc1nc(Nc2ccc3c(c2)OCCO3)c2nnn(Cc3ccccc3Cl)c2n1`, the inhibition was 54.7% (active).

Take `O=C(NC1CCN(Cc2ccccc2)CC1)c1cc(Br)c(Br)[nH]1`: the inhibition was 70.3% (active). In the case of `CCc1noc(C)c1C(=O)NNC(=O)c1ccc(F)cc1`, the inhibition is -6.32% (inactive).

With `CCOc1ccc2ccccc2c1/C=N/NC(=O)c1c(C)cc(C)[nH]c1=O`, the inhibition is 13.7% (inactive).

As to `CC(C)Cn1c(N)c(C(=O)NCc2cccs2)c2nc3ccccc3nc21`, the inhibition is 59.8% (active). For the compound `CCc1c(C)nc(SCC(=O)NC2CCCC2)[nH]c1=O`, the inhibition is -9.04% (inactive). `CC1(C)CC(=O)C=C(N2CCCC2)C1`: the inhibition was 1.27% (inactive).

For `Cc1ccc(C)c(N2CCN(C(=O)CCCCn3c(=O)[nH]c4ccccc4c3=O)CC2)c1`, the inhibition was 4.26% (inactive). For `O=C(CSc1nc2[nH]ncc2c(=O)[nH]1)Nc1ccc(F)cc1`, the inhibition was -0.401% (inactive). Take `CN1CCN(c2ccc(S(=O)(=O)N3CCOCC3)cc2NC(=O)CCc2ccccc2)CC1`: the inhibition was 54.9% (active). On to `Cc1ccc(-c2ccc(/C=N/NC(=O)CN3CCOCC3)o2)cc1[N+](=O)[O-]`, for which the inhibition was -11.4% (inactive). As to `CCCCCCCNC(=O)C1(CC2CC(c3cccc(Br)c3)=NO2)CCN(C(=O)c2cc(OCC)c(OCC)c(OCC)c2)CC1` (stereo not given), the inhibition is 28.4% (inactive).

Take `O=C(NCCS(=O)(=O)N1CCN(c2ccc(F)cc2)CC1)c1ccc2c(c1)OCO2`: the inhibition is -12.2% (inactive). Take `Cc1sc2ncnc(N3CCC(C(=O)Nc4nc5ccc(Cl)cc5s4)CC3)c2c1C`: the inhibition is 27% (inactive). In the case of `C=CCOc1cccc(CNCc2cccnc2)c1`, the inhibition was 17.4% (inactive). Consider `Oc1ccc(/C=N/Nc2nc(-c3ccccc3F)nc3ccccc23)c(O)c1`, for which the inhibition was -4.73% (inactive). Turning to `Cc1c(NC(=O)CSc2nnnn2-c2ccc(C(=O)O)cc2)c(=O)n(-c2ccccc2)n1C`, the inhibition was -12.6% (inactive). Consider `Cc1ccccc1NC(=O)C(C)OC(=O)CCC(=O)N(CC(C)C)c1c(N)n(CC(C)C)c(=O)[nH]c1=O` (stereo not given), for which the inhibition was 0.843% (inactive). With `CCOC(=O)c1cnc(-n2nc(C)cc2C)nc1NNc1cc(C)nc(-c2ccccc2)n1`, the inhibition is 54.9% (active). For the compound `CC(=O)c1sc(NC(=O)CCCOc2ccccc2C)nc1C`, the inhibition is -0.939% (inactive). Under `Cc1ccccc1OCC(=O)NNC(=O)c1ccc(-n2cncn2)c([N+](=O)[O-])c1` stands 14.2% (inactive); under `COc1ccc(C(CNC(=O)c2ccc(NS(=O)(=O)c3ccc(F)c(C)c3)cc2)N(C)C)cc1` (stereo not given), 3.47% (inactive). For `Cc1nc([N+](=O)[O-])nn1C12CC3CC(CC(Br)(C3)C1)C2`, the inhibition was 59.3% (active).

With `CCN(CC)CCCSc1nc2ccccc2s1`, the inhibition was 69.6% (active).

`COc1ccc(C(=O)NCC(=O)N/N=C/c2ccc([N+](=O)[O-])o2)cc1OC`: the inhibition is -11% (inactive). As to `CN1CCN(NC(=O)c2ccc(S(=O)(=O)N3CCCCCC3)cc2)CC1`, the inhibition was 68.3% (active). Take `NC(=S)N/N=C/c1coc2cc(Cl)ccc2c1=O`: the inhibition is -10.9% (inactive). `Cc1occc1C(=O)NNC(=S)NCC(C)C`: the inhibition is -18.5% (inactive). As to `CC1=NCCN1S(=O)(=O)c1cccc([N+](=O)[O-])c1`, the inhibition is 7.48% (inactive). Under `CCOC(=O)c1cnc(-n2nc(C)cc2C)nc1Nc1cccc(C(C)=O)c1` stands -12.3% (inactive); under `CCC(Oc1ccccc1)C(=O)NCc1cccnc1` (stereo not given), -4.42% (inactive). Under `Cc1csc(NC(=O)C2=COCCO2)n1` stands -7.78% (inactive); under `O=C1c2ccccc2C(=O)N1CC1c2ccccc2CCN1S(=O)(=O)c1ccccc1` (stereo not given), -2.22% (inactive); under `COc1ccc(NS(=O)(=O)c2cc(NC(=O)/C=C/c3cc(OC)c(OC)c(OC)c3)ccc2N2CCCCC2)cc1`, 54.8% (active). In the case of `CCOC(=O)c1cnc(-c2ccccc2)nc1Oc1ccc(C)cc1`, the inhibition was 7.98% (inactive).

Take `O=C(N/N=C/c1cccc([N+](=O)[O-])c1)c1ccncc1`: the inhibition was -13.8% (inactive).

Turning to `COc1ccccc1N(CC(=O)N/N=C(\C)c1ccccc1O)S(=O)(=O)c1ccc(C)cc1`, the inhibition was 65.9% (active). With `CCCc1nc2c(c(=O)c3ccccc3n2C)c(=O)n1-c1cc(C)cc(C)c1`, the inhibition was 34.2% (inactive). Regarding `O=C(NCCC1CCCCN1S(=O)(=O)c1ccccc1)C(=O)NCC1CCCO1` (stereo not given), the inhibition is -5.32% (inactive).

For the compound `O=C(Cc1ccc(S(=O)(=O)N2CCOCC2)s1)NCCOc1ccccc1F`, the inhibition was 5.5% (inactive).

With `CCC(C)(C)n1nnnc1C(c1ccccc1OC)N1CCSCC1` (stereo not given), the inhibition is -14.5% (inactive). With `COc1ccc(CN2CCCC(N3CCc4ccccc4C3)C2)c(O)c1` (stereo not given), the inhibition was 22.8% (inactive). Under `COc1ccc(Cc2nnc(SCC(=O)Nc3ccc(C)c(Cl)c3)[nH]c2=O)cc1` stands 23.1% (inactive). Take `Cc1ccccc1Nc1nc(N)nc(CSc2ccccc2)n1`: the inhibition is 4.95% (inactive).
